From PMC5955861 (Oncogene, 2018)
Where two headings read alike, the source gives them in different places.

Tests used:
MV-4-11B = experiment: alamarBlue cell proliferation assay; format: cell-based, human; conditions: Homo sapiens
How it was run: (§1)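 Cell lines from ATCC or DSMZ were cultured per supplier's instructions and STR-authenticated. MV-4-11B is a clone of MV-4-11 carrying heterozygous TP53 c.742C>T (p.R248W). Cells were exposed to test compound in 96-well format, and viability was read after incubation with alamarBlue.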

OPM-2 = experiment: alamarBlue cell proliferation assay; format: cell-based; conditions: Homo sapiens
How it was run: (§2)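 Leukemia, lymphoma and myeloma lines (from ATCC or DSMZ, grown per supplier instructions, STR-authenticated; GFP-labelled sublines where stated) were incubated with test compound in 96-well flat-bottom plates. Viability was read by alamarBlue conversion, and EC50 was taken from the concentration-response.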

SR-786 = experiment: alamarBlue cell proliferation assay; format: cell-based
How it was run: as §2

HL-60 = experiment: alamarBlue cell proliferation assay; format: cell-based; conditions: Homo sapiens
How it was run: as §2

Kasumi-3 = experiment: alamarBlue cell proliferation assay; format: cell-based
How it was run: as §2

MHH-PREB-1 = experiment: alamarBlue cell proliferation assay; format: cell-based; conditions: Homo sapiens
How it was run: as §2

Toledo = experiment: alamarBlue cell proliferation assay; format: cell-based; conditions: Homo sapiens
How it was run: as §1

Hexim1 mRNA = Hexim1 mRNA in blood of xenograft bearing mice; format: in vivo; conditions: 24 h after dosing; MV-4-11B xenograft bearing mice
How it was run: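 Mice bearing subcutaneous MV-4-11B xenografts were dosed daily with vehicle or test compound at 2, 4 or 12 mg/kg, and blood was collected on the indicated treatment days. Total RNA was isolated with TRI reagent, and 500 ng was reverse-transcribed. Hexim1 transcript was quantified by SYBR Green qRT-PCR.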

[1] = tested on: MM primary patient samples; experiment: proliferation of ex vivo-treated primary patient samples; format: cell-based; conditions: Homo sapiens
hematological cell lines = experiment: alamarBlue cell proliferation assay, panel of hematological cell lines; format: cell-based
How it was run: as §1

DOHH-2 = experiment: alamarBlue cell proliferation assay; format: cell-based; conditions: Homo sapiens
How it was run: as §2

AMO-1 = experiment: alamarBlue cell proliferation assay; format: cell-based; conditions: Homo sapiens, AMO1
How it was run: as §2

DB = experiment: alamarBlue cell proliferation assay; format: cell-based; conditions: Homo sapiens
How it was run: as §2

RI-1 = experiment: alamarBlue cell proliferation assay; format: cell-based
How it was run: as §2

OCI-AML3 = experiment: alamarBlue cell proliferation assay; format: cell-based; conditions: Homo sapiens, OCI-AML-3
How it was run: as §2

J.RT3-T3.5 = experiment: alamarBlue cell proliferation assay; format: cell-based; conditions: Homo sapiens
How it was run: as §2

HT = experiment: alamarBlue cell proliferation assay; format: cell-based; conditions: Homo sapiens
How it was run: as §2

Pfeiffer = experiment: alamarBlue cell proliferation assay; format: cell-based; conditions: Homo sapiens
How it was run: as §2

OPM-2 GFP = experiment: alamarBlue cell proliferation assay; format: cell-based; conditions: Homo sapiens
How it was run: as §2

SU-DHL6 = experiment: alamarBlue cell proliferation assay; format: cell-based; conditions: Homo sapiens, SU-DHL-6
How it was run: as §1

MUTZ-3 = experiment: alamarBlue cell proliferation assay; format: cell-based
How it was run: as §2

MOLM-13 GFP = experiment: alamarBlue cell proliferation assay; format: cell-based; conditions: Homo sapiens
How it was run: as §2

THP-1 AML cells = experiment: disseminated AML xenograft efficacy study; format: in vivo, CIEA-NOG mice; conditions: BI 894999 daily, 4 mg/kg p.o.
[2] = tested on: p-Ser2 POL-II in MV-4-11B cells; experiment: p-Ser2 POL-II custom MSD assay; format: cell-based; conditions: 35 nM BI 894999, 2 h
How it was run: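 MV-4-11B cells were treated for 2 h with single agents or their combination. Phospho-Ser2 RNA Pol II was quantified with a custom Meso Scale Discovery multi-array assay.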

THP-1 GFP = experiment: alamarBlue cell proliferation assay; format: cell-based; conditions: Homo sapiens
How it was run: as §1

U266 B1 = experiment: alamarBlue cell proliferation assay; format: cell-based; conditions: Homo sapiens, U-266
How it was run: as §1

OCI-Ly19 = experiment: alamarBlue cell proliferation assay; format: cell-based; conditions: Homo sapiens
How it was run: as §2

RL = experiment: alamarBlue cell proliferation assay; format: cell-based; conditions: Homo sapiens
How it was run: as §2

L-363 = experiment: alamarBlue cell proliferation assay; format: cell-based; conditions: Homo sapiens
How it was run: as §2

RPMI 8226 = experiment: alamarBlue cell proliferation assay; format: cell-based; conditions: Homo sapiens
How it was run: as §2

MV-4-11B cells = experiment: IncuCyte live-cell proliferation and caspase-3/7 apoptosis assay; format: cell-based
U-2932 = experiment: alamarBlue cell proliferation assay; format: cell-based; conditions: Homo sapiens, U2932
How it was run: as §1

KG-1 = experiment: alamarBlue cell proliferation assay; format: cell-based; conditions: Homo sapiens
How it was run: as §2

MOLM-1 = experiment: alamarBlue cell proliferation assay; format: cell-based
How it was run: as §2

TMD8 = experiment: alamarBlue cell proliferation assay; format: cell-based; conditions: Homo sapiens
How it was run: as §1

OCI-Ly7 = experiment: alamarBlue cell proliferation assay; format: cell-based; conditions: Homo sapiens
How it was run: as §2

K562 = experiment: alamarBlue cell proliferation assay; format: cell-based; conditions: Homo sapiens
How it was run: as §2

**Q.** For `CNc1nc(-c2nc3ccc(N4CCN(C)CC4)cc3n2Cc2ccccc2)cn2c(C)nnc12` [BI 894999], which EC50 (MV-4-11B) is on record?
**A.** 6.8 ± 4 nM

**Q.** What about the EC50 (MV-4-11B; read-out: anti-proliferative EC50) of the same compound?
**A.** 10 nM

**Q.** What about the EC50 (OPM-2) of the same compound?
**A.** 8.9 ± 4.7 nM

**Q.** What about the EC50 (SR-786) of the same compound?
**A.** 77.3 ± 17.3 nM

**Q.** What about the EC50 (HL-60) of the same compound?
**A.** 2.7 ± 0.1 nM

**Q.** What about the EC50 (Kasumi-3) of the same compound?
**A.** 3.4 ± 1.5 nM

**Q.** And the EC50 (MHH-PREB-1)?
**A.** 24.4 ± 1.2 nM

**Q.** What about the EC50 (Toledo) of the same compound?
**A.** 6 ± 1.1 nM

**Q.** And the “Hexim1 levels in blood” value (Hexim1 mRNA)?
**A.** back to baseline

**Q.** And the EC50 ([1]; read-out: BI 894999 EC50, MM Patient 1)?
**A.** 52 nM

**Q.** And the EC50 ([1]; read-out: BI 894999 EC50, MM Patient 2)?
**A.** 15 nM

**Q.** And the EC50 ([1]; read-out: BI 894999 EC50, MM Patient 3)?
**A.** 7 nM

**Q.** What about the EC50 ([1]; read-out: BI 894999 EC50, MM Patient 4) of the same compound?
**A.** > 2000 nM

**Q.** And the EC50 ([1]; read-out: BI 894999 EC50, MM Patient 5)?
**A.** 500 nM

**Q.** What about the EC50 ([1]; read-out: BI 894999 EC50, MM Patient 6) of the same compound?
**A.** 421 nM

**Q.** And the EC50 ([1]; read-out: BI 894999 EC50, MM Patient 7)?
**A.** 54 nM

**Q.** And the EC50 ([1]; read-out: BI 894999 EC50, MM Patient 8)?
**A.** 3 nM

**Q.** And the EC50 ([1]; read-out: BI 894999 EC50, MM Patient 9)?
**A.** 21 nM

**Q.** And the EC50 ([1]; read-out: BI 894999 EC50, MM Patient 10)?
**A.** 1 nM

**Q.** And the EC50 ([1]; read-out: BI 894999 EC50, MM Patient 11)?
**A.** 57 nM

**Q.** And the EC50 ([1]; read-out: BI 894999 EC50, MM Patient 12)?
**A.** 1360 nM

**Q.** And the EC50 ([1]; read-out: BI 894999 EC50, MM Patient 13)?
**A.** 2 nM

**Q.** What about the EC50 ([1]; read-out: BI 894999 EC50, MM Patient 14) of the same compound?
**A.** 275 nM

**Q.** What about the EC50 ([1]; read-out: BI 894999 EC50, MM Patient 15) of the same compound?
**A.** 352 nM

**Q.** And the EC50 (hematological cell lines)?
**A.** < 10 nM

**Q.** And the EC50 (hematological cell lines; Homo sapiens, K562)?
**A.** < 100 nM

**Q.** What about the “increased potency compared to OTX-015” value (hematological cell lines; on cell lines) of the same compound?
**A.** 10–20 fold

**Q.** And the EC50 (DOHH-2)?
**A.** 6.2 ± 0.8 nM

**Q.** What about the EC50 (AMO-1) of the same compound?
**A.** 28 ± 15 nM

**Q.** And the EC50 (DB)?
**A.** 11.6 ± 7.6 nM

**Q.** What about the EC50 (RI-1) of the same compound?
**A.** 6.2 ± 1.9 nM

**Q.** What about the EC50 (OCI-AML3) of the same compound?
**A.** 2.3 ± 0.5 nM

**Q.** What about the EC50 (J.RT3-T3.5) of the same compound?
**A.** 11 ± 4 nM

**Q.** And the EC50 (HT)?
**A.** 11.6 ± 8.1 nM

**Q.** And the EC50 (Pfeiffer)?
**A.** 10.7 ± 2.7 nM

**Q.** What about the EC50 (OPM-2 GFP) of the same compound?
**A.** 12 nM

**Q.** And the EC50 (SU-DHL6)?
**A.** 13.4 ± 1.2 nM

**Q.** What about the EC50 (MUTZ-3) of the same compound?
**A.** 12.8 ± 11.2 nM

**Q.** And the EC50 (MOLM-13 GFP)?
**A.** 14.3 nM

**Q.** And the survival prolongation (THP-1 AML cells)?
**A.** 22 days

**Q.** What about the “p-Ser2 POL-II levels” value [2] of the same compound?
**A.** ~ 86 % of control

**Q.** What about the EC50 (THP-1 GFP) of the same compound?
**A.** 4.1 ± 2 nM

**Q.** What about the EC50 (U266 B1) of the same compound?
**A.** 14.3 ± 7.4 nM

**Q.** And the EC50 (OCI-Ly19)?
**A.** 13.2 ± 4.3 nM

**Q.** And the EC50 (RL)?
**A.** 18.2 ± 10 nM

**Q.** And the EC50 (L-363)?
**A.** 13.7 ± 6.2 nM

**Q.** And the EC50 (RPMI 8226)?
**A.** 25 ± 9 nM

**Q.** What about the “effect on proliferation (IncuCyte)” value (MV-4-11B cells; 10 nM) of the same compound?
**A.** Significant inhibition of proliferation

**Q.** And the “time of peak of apoptosis (Caspase-3/7) after start of treatment” value (MV-4-11B cells; dose-range 0.05 to 100 nM)?
**A.** around 40 h

**Q.** What about the EC50 (U-2932) of the same compound?
**A.** 4.3 ± 2.1 nM

**Q.** What about the EC50 (KG-1) of the same compound?
**A.** 6.2 ± 2.2 nM

**Q.** What about the EC50 (MOLM-1) of the same compound?
**A.** 53.4 ± 34.8 nM

**Q.** And the EC50 (TMD8)?
**A.** 9.7 ± 3.7 nM

**Q.** What about the EC50 (OCI-Ly7) of the same compound?
**A.** 14.2 ± 6.4 nM

**Q.** And the EC50 (K562)?
**A.** > 10000 nM
